The whole screen tested about 360,000 compounds, of which about 5,400 (1.5%) were called active. What follows is part of a selection rich in actives, with near analogues and random picks from the rest. A number with no mark means an inactive call.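 How the source made its calls: active means inhibition above a per-plate cutoff, the mean inhibition of test compounds on that plate plus 3 SD (cut at about 49% in these data); inactive means the rest.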
target: Trace amine-associated receptor 1 (Homo sapiens) (UniProt Q96RJ0); test: blockers of beta-PEA-driven TAAR1 calcium signal – Fluo-8 calcium fluorescence, CHO RD-HGA16 cells, primary screen (AID 624466); details: CHO RD-HGA16 TAAR1, Fluo-8 calcium fluorescence, antagonist; at 3 µM; hits give high values;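 further: 0% = DMSO plus EC80 beta-PEA response and 100% = DMSO alone without agonist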
Sequence (Q96RJ0 whole entry, looked up, the tested form may be a part): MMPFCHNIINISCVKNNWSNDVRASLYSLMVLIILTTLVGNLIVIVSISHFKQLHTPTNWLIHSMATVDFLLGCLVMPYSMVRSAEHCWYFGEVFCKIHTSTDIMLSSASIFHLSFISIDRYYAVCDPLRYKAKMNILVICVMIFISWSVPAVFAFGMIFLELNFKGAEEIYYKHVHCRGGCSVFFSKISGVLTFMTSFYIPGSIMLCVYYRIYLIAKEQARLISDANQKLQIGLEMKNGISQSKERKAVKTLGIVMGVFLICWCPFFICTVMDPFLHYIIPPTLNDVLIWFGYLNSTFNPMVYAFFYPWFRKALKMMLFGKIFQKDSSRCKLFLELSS
Method in brief: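 Test system – hTAAR1-expressing CHO RD-HGA16 cells, Gα16-coupled · Also added – β-PEA at EC80 concentration, post-compound challenge · Compound – 3 µM, single point · Incubation – dye loading 75 min at 37 °C, then 30 min room temperature · Measured by – Fluo-8 intracellular calcium dye fluorescence, real-time kinetic reads · Benchmarks – vehicle and agonist controls · Replicates – singlicate, one well per test compound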

SMILES | inhibition
Cc1ccsc1C(=O)NNC(=O)COc1ccc(Br)cc1 | -10.4%
C=CCC[C@H](Cc1ccc(F)cc1)C(=O)OC[C@@H](NC(=O)[C@@H](CC=C)CC(=O)N[C@H](CO)Cc1ccccc1)C(C)(C)C | 37.2%
Cc1ccccc1CN1CCC(C(=O)Nc2ccc(Oc3cccnc3)cc2)CC1 | -4.26%
C[C@@H]1CN([C@H](C)CO)C(=O)CCCn2cc(nn2)CO[C@H]1CN(C)C(=O)Nc1ccc(N2CCCCC2)cc1 | -12.4%
CN1/C(=C\C(=O)c2oc3ccccc3c2N)C(C)(C)c2ccccc21 | 51.5% (active)
CS(=O)(=O)Nc1cccc(C2=NN(C(=O)c3cccc(F)c3)C(c3cccs3)C2)c1 (centres undefined) | 62.3% (active)
CC1(C(=O)Nc2cccnc2)Cc2c(-c3ccccc3)ccnc2O1 (centres undefined) | -9.98%
NS(=O)(=O)c1ccc(CNC(=O)c2cccc(S(=O)(=O)N3CCc4ccccc43)c2)cc1 | -6.37%
O=S1(=O)c2c(cccc2N2CCCC2)O[C@H](COCc2ccccc2)CN1C1CC1 | 23.8%
Cc1ccc(C2CC(c3cccc(NS(C)(=O)=O)c3)=NN2S(C)(=O)=O)cc1 (centres undefined) | 0.27%
Cc1cc(OCCOc2cccc3cccnc23)c(C)cc1Cl | -4.44%
O=C(COC(=O)C1CCCCC1)Nc1ccc([N+](=O)[O-])cc1 | 35.5%
Cn1c(C(=O)NCCN2CCc3ccccc3C2)cc2c(=O)[nH]c3ccccc3c21 | 4.74%
Cc1cc(C)n2c(Nc3c(C)cccc3C)c(CCc3ccccc3)nc2n1 | 5.85%
COc1ccc(-c2cc(C(=O)N(C)CC(=O)Nc3ccccc3Cl)c3ccccc3n2)cc1OC | 73.2% (active)
CCN1C(=O)C(CC(=O)Nc2cc(C)ccc2C)SC1=Nc1ccc(S(N)(=O)=O)cc1 (centres undefined) | 6.51%
O=C(COC(=O)Cc1ccccc1F)NCCc1ccccc1 | 72.9% (active)
Cc1ccc(S(=O)(=O)N2CCCC2C(=O)NCc2ccco2)cc1 (centres undefined) | -5.82%
O=S1(=O)c2ccc(Br)cc2-n2nncc2CN1Cc1cccc(Cl)c1 | 3.33%
Cc1onc(-c2ccccc2)c1-c1nnc(COC(=O)c2ccc(N(C)C)cc2)o1 | 73.5% (active)
Brc1ccc(-c2csc(N/N=C/c3cccnc3)n2)cc1 | 15.8%
COC(=O)[C@@]12C[C@@H](CC(=O)NCCCCc3ccccc3)C(=O)N(CCc3ccc(OC)c(OC)c3)C1=CCC(C)(C)C2 | 22.4%
CN(C)C1CN(Cc2cn(Cc3ccccc3)nn2)S(=O)(=O)C1 (centres undefined) | -30.8%

SMILES | inhibition
C=CCn1c(SCC(=O)CC(=O)OCC)nc2cc(C(=O)N3CCC(C(N)=O)CC3)ccc2c1=O | -12.6%
CCN1CCc2c(C#N)c(NCc3ccccc3)nc(NCCO)c2C1 | 106% (active)
CCOc1ccc(N(C)S(=O)(=O)c2cnc[nH]2)cc1 | -13.2%
Cc1ccc(CNC(=O)c2cc(-c3ccccc3C)n(CC3CC(c4cccc([N+](=O)[O-])c4)=NO3)n2)cc1 (centres undefined) | 7.96%
CCCCn1nnnc1C(c1ccccc1)N1CCN(c2ccccc2OC)CC1 (centres undefined) | 12.1%
CN(C)S(=O)(=O)c1cccc(NC(=O)COC(=O)C2(c3ccccc3F)CCCC2)c1 | 62.5% (active)
O=C(Cn1cnc2ccccc2c1=O)NCC1COc2ccccc2O1 (centres undefined) | -0.58%
Cc1ccc(S(=O)(=O)N[C@H]2CCC[C@@H]2O)cc1 | -6.11%
COc1cc(OC)c2c(c1)OC(=O)CC2c1cc(OC)c(OC)c(OC)c1 (centres undefined) | -6.82%
CC12CCC(=O)N1C(C(=O)NCCN1C(=O)S/C(=C\c3ccccc3F)C1=O)CS2 (centres undefined) | -27.9%
C[C@H](O)[C@@H]1C(=O)N2CCc3c([nH]c4c(-c5ccc6c(c5)OCO6)cccc34)[C@@H]2C[C@@H]1N(C)C(=O)c1ccco1 | 60.8% (active)
CCc1cccc2c3c([nH]c12)C(CC)(CC(=O)O)OCC3 (centres undefined) | -11.8%
COc1ccc(NC(=O)CN(C)C(=O)c2cc(-c3ccc(C)o3)nc3ccccc23)cc1 | 54.9% (active)
C#CCN([C@@H](C)C(=O)OCC)S(=O)(=O)c1ccc(Br)cc1F | 15%
CC(C)(C)c1ccc(S(=O)(=O)NCC2CCN(C(=O)C(=O)c3cc4ccccc4o3)CC2)cc1 | 3.67%
CC(NCC(=O)Nc1cc(Cl)cc(Cl)c1)c1ccccc1 (centres undefined) | 3.33%
CCCCOCCCNC(=O)C[C@@H]1C[C@@]2(C(=O)OCC)CCCC=C2N(CCC2=CCCCC2)C1=O | -7.17%
O=C(O)C1C2C=CC(O2)C1C(=O)Nc1ccccn1 (centres undefined) | 13.6%
CCN(CC(=O)Nc1c(F)cccc1F)C(=O)Cc1cccs1 | -22.6%
CCOCCn1c(-c2ccccc2)nc2ccccc21 | -32.8%
Cc1cccc(C(=O)NCC(=O)OCC(=O)N(C)CC(=O)Nc2ccccc2Cl)c1 | -23.2%
CSCc1ccc(C(=O)Nc2cc(C)cc(C)c2)cc1 | 16.7%
O=C(COC(=O)c1c2c(nc3ccccc13)CCCC2)c1ccc(Br)s1 | 49% (active)

SMILES | inhibition
COc1ccc(CCNC(=O)C(=O)NCC2OCCN2S(=O)(=O)c2ccc(OC)c(C)c2)cc1 (centres undefined) | 53.6% (active)
CC(C)CC1C(=O)N(Cc2cn(CC3CCCCC3)nn2)CCS(=O)(=O)N1Cc1ccc(-c2ccc(Cl)cc2)cc1 (centres undefined) | -15.1%
COc1cc(C(=O)OC(C)C(=O)NCC2CCCCC2)cc(NC(=O)c2ccco2)c1OC (centres undefined) | -4.96%
N#Cc1cccc(NC(=O)COC(=O)c2ccccc2C(=O)c2ccc(Cl)c([N+](=O)[O-])c2)c1 | 71.8% (active)
O=C(CSc1nc2cccc(F)c2c(=O)n1-c1ccccc1)Nc1ccc2c(c1)CCC2 | -17.1%
CCOc1ccccc1N1CN(Cc2ccccc2)CNC1=S | -9.06%
Cc1cc(Br)cn2c(Cc3ccccc3C(F)(F)F)c(-c3ccc(C#N)cc3)nc12 | 3.16%
CC(C)(C)C(c1nc2ccccc2[nH]1)n1c(Cc2csc3ccccc23)nc2ccccc21 (centres undefined) | 11.6%
Cc1cc(NC(=O)COC(=O)c2ccc(F)c(S(=O)(=O)N3CCOCC3)c2)no1 | -19.8%
Cn1c(C(=O)NCCc2ccsc2)cc2c(=O)n(C)c3ccccc3c21 | 57.4% (active)
Cc1ccc(F)c(S(=O)(=O)NC(=O)C2(C)CCN2C(=O)CCc2cccs2)c1 (centres undefined) | -14.2%
Cc1ccc(N2CC(C(=O)N3CCC4(CC3)CC(=O)c3ccccc3O4)CC2=O)cc1C (centres undefined) | -12.3%
O=C(NCCN1CCOCC1)[C@H](Cc1ccccc1)N1C(=O)c2ccccc2C1=O | -8.4%
Cc1ccc(CNC(=O)CCNS(=O)(=O)c2ccc(Br)s2)cc1 | 5.04%
Cc1ccc(NC(=O)COc2coc(CN3CCc4ccccc4C3)cc2=O)cc1Cl | -6.95%
Cc1ccc(CC2(C)C(=O)Nc3ccc(OC(F)(F)F)cc32)cc1 (centres undefined) | -5.18%
Cc1ccccc1S(=O)(=O)N1[C@@H](c2cccc(Cl)c2)C(C(=O)OC(C)(C)C)=CC[C@H]1c1ccc(Cl)cc1 | -16.6%
Cc1cc(C)n2c(NCc3ccccc3)c(CC(C)C)nc2n1 | -31.3%
CCCc1nc2ccccc2n1C(C)C(=O)NC(C)(C)C (centres undefined) | -0.35%
O=C(C[C@H]1CC[C@H]2[C@@H](COC[C@H](O)CN2C(=O)c2ccccn2)O1)N1CCN(c2ccccc2)CC1 | -9.63%
COc1cc(NC(=O)C2=CC(c3ccco3)=NS(=O)(=O)N2C)cc(OC)c1OC | -8.05%
C=CC[C@@H](Cc1ccc(F)cc1)C(=O)OC[C@H]1CCCN1C(=O)[C@H](CC=C)CC(=O)N(CCO)Cc1ccccc1 | 39.6%
Cc1ccccc1NC(=O)Cc1nc(COC(=O)C(C)(C)Oc2ccc(Cl)cc2)cs1 | 64.8% (active)

SMILES | inhibition
COCCNC(=S)Nc1cc(S(=O)(=O)N2CCOCC2)ccc1N1CCCCC1 | -23.6%
FC(F)(F)c1cccc(-c2nc3ccccc3n2C(c2ccccc2)c2nc3ccccc3[nH]2)c1 (centres undefined) | 18.4%
COc1ccc(CCNC(=O)c2ccc(CS(=O)(=O)c3ccc(Br)cc3)o2)cc1OC | 77.3% (active)
C#CCOc1ccc(/C=C2/C(=O)ON=C2C)cc1OCC | 12.6%
COc1ccc(-n2c(-c3ccc(Cl)cc3)n[nH]c2=S)c(OC)c1 | -24.1%
COCCNC(=O)CCCN1C(=O)c2ccccc2Sc2ncccc21 | -9.71%
CCOC(=O)CNC(=O)N(C)[C@H]1C[C@H]2c3[nH]c4c(-c5ccc6c(c5)OCO6)cccc4c3CCN2C(=O)[C@H]1[C@H](C)O | 12.4%
O=C(c1ccc(C(F)(F)F)cc1)N1CCC(=O)N([C@H](COCc2ccccc2)Cc2ccccc2)CC1 | 14.8%
COc1ccc(-c2nc3cnccn3c2NC2CCCCC2)cc1-c1cccc(Cl)c1 | -50.3%
Cc1onc(-c2c(F)cccc2Cl)c1C(=O)Nc1cccc(S(=O)(=O)N2CCCCC2)c1 | 60.4% (active)
NC(Cc1ccccc1)c1csc(Nc2cc(Oc3ccccc3)ncn2)n1 (centres undefined) | 49.7% (active)
CCOc1ccc(-n2cnc3c(=O)[nH]c(N)nc32)cc1 | 0.45%
CC(C)c1ccc(NC(=O)Cn2ncc3ccccc32)cc1 | -7.65%
Cc1ccc2nc(-c3ccc(NC(=O)c4cccnc4)cc3)oc2c1 | 45.9%
Cn1nnc(NC(=S)NC(=O)c2ccccc2)n1 | -35%
Cc1c(NS(=O)(=O)c2cccc(C(=O)Nc3ccc(SC(F)F)cc3)c2)c(=O)n(-c2ccccc2)n1C | 51.8% (active)
CCOc1ccccc1C(=O)N1CCC[C@@H]1C(=O)N1CCC[C@H]1C(=O)NCc1ccccc1 | -5.66%
CCCNC(=S)N1CCCC(c2nc3ccccc3[nH]2)C1 (centres undefined) | 1.96%
CC(C)(C)S(=O)N1Cc2cc(C(=O)NCCCN3CCOCC3)nc(-c3cccc(-c4cc5ccccc5o4)c3)c2[C@H]1CCO (some centres undefined) | 8.67%
NNC(=O)CNC(c1ccccc1)c1cc(Cl)ccc1NC(=O)c1ccccc1 (centres undefined) | 80% (active)

From PubChem BioAssay AID624466 (The Scripps Research Institute Molecular Screening Center, 2012)
